Test results published in the RNAGym collection of RNA variant scans (doi:10.1126/science.aae0568).
Fewer inactive variants are shown than the library holds.

B1: tRNA (parent)
chain: GUUCCGUUGGCGUAAUGGUAACGCGUCUCCCUCCUAAGGAGAAGACUGCGGGUUCGAGUCCCGUACGGAACG

Variants of: B1
Assay: yeast fitness relative to wild type (ratio to wild type); higher = fitter; tRNA-Arg(CCU), competitive growth, 37 C, YPD
How it was run: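 Amplicons of the tRNA-Arg(CCU) gene were sequenced, 100-nucleotide paired-end, from the start population and from each end population of a pooled yeast competition. The competition, in six parallel replicates, lasted 24 hours in YPD at 37°C. Fitness relative to wild type was calculated from changes in genotype frequencies. Genotypes had to have ≥ 100 starting reads, and estimates < 0.5 were set to 0.5.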

| Variant | yeast fitness |
| --- | --- |
| C5G A14U U16C G18C U32A | 0.556 |
| C5G A21G C22U | 0.689 |
| C5G C11G A70U | ≤ 0.5 |
| C5G A57U | 0.735 |
| C5G A57G | 0.882 |
| C5G A20U C46U | 0.601 |
| C5G A36C G41C | ≤ 0.5 |
| C5G C11G A15U C55A | ≤ 0.5 |
| C5G C11G C34U C55U G67C | ≤ 0.5 |
| C5G C11U A37C C49U C60A C66G | 0.685 |
| C5G A21G U32C C62U A65U G68A | ≤ 0.5 |
| C5G A15G U28C C30U A69U | ≤ 0.5 |
| C5G A20G C30A C34G | ≤ 0.5 |
| C5A U35C A57C | ≤ 0.5 |
| C5G A14G C33A G56A U59C C61A | ≤ 0.5 |
| C5G A14U | 0.607 |
| C5G A14C | 0.625 |
| C5G C24G C31U C61A | ≤ 0.5 |
| C5G C22G C31A C49G G63C A69U | ≤ 0.5 |
| C5G A37C G51C A57G | 0.598 |
| C5G A45C A70C | 0.725 |

| Variant | yeast fitness |
| --- | --- |
| C5G A20C G39C C62U G63C | ≤ 0.5 |
| C5A U28C G63C | 0.534 |
| C5A U19A C30G | 0.594 |
| C5G A15G C66U | ≤ 0.5 |
| C5G A20U G41C | ≤ 0.5 |
| C5G C11U A37C C49U | 0.609 |
| C5G A40C U59A | ≤ 0.5 |
| C5G A43G | 0.746 |
| C5G A15U G44C G50A U54A | ≤ 0.5 |
| C5G A15U C29G U59G | ≤ 0.5 |
| C5G A69G | 0.902 |
| C5G A69C | 0.932 |
| C5G A69U | 0.894 |
| C5A U26A C33A A43C G56C | 0.597 |
| C5G A21U C29U A37U A43G C66G | ≤ 0.5 |
| C5G A14U C49U C61U | ≤ 0.5 |
| C5G A14U A37U A45C | ≤ 0.5 |
| C5G A14C C29A C31G U54G | ≤ 0.5 |
| C5G A14C C29A C31G U54A | 0.638 |
| C5A U35C G44A G48C | ≤ 0.5 |
| C5A U32C A65C | 0.68 |

| Variant | yeast fitness |
| --- | --- |
| C5G A21U C29A | 0.631 |
| C5G A37G C46G A57G | ≤ 0.5 |
| C5A U19A G38C U53C C61G G67A A69C | ≤ 0.5 |
| C5A U26A | 0.717 |
| C5G A21G C62U | 0.677 |
| C5G C24G C30G C31U U35A A36U G44A C61U | 0.67 |
| C5G A14U G18A A21U C31U C60U C61U C66G | ≤ 0.5 |
| C5G A20C U28C C29A A36U A40U C49G | ≤ 0.5 |
| C5G A15G C27G C30A | ≤ 0.5 |
| C5G A40C G52A C62U | ≤ 0.5 |
| C5G A20U U54A | ≤ 0.5 |
| C5G A14C C29A C31G A36G U54A | ≤ 0.5 |
| C5G A45G A69U | 0.688 |
| C5G C11G C30U C31U A57G | 0.8 |
| C5G A14G C33A G56A C61A | 0.583 |
| C5G A21G U28C U32C A65U G68A | ≤ 0.5 |
| C5G A14U C29U C33G A43U U54C | ≤ 0.5 |
| C5G C11U A42G C49U A70U | 0.588 |
| C5G A36U G67A | 0.571 |
| C5G A20U G25A G41A C55G | ≤ 0.5 |
| C5G C11A | 0.609 |

| Variant | yeast fitness |
| --- | --- |
| C5A U35G G41A G56A | ≤ 0.5 |
| C5G A15G C27G U28A U32A A45G C46U | 0.573 |
| C5G C11A A14G G25C C29G A70G | ≤ 0.5 |
| C5G A14C A37G C62G | 0.561 |
| C5G A20G C22G C29G | ≤ 0.5 |
| C5G C22U C27U A36G A69C | ≤ 0.5 |
| C5A U32A A36C | ≤ 0.5 |
| C5G A21G U64C | 0.723 |
| C5G A21G A45U G56A | 0.753 |
| C5G A15C C46U U53G A57C | 0.588 |
| C5G C11A A21G | 0.581 |
| C5G A20U C66U A69U | ≤ 0.5 |
| C5G A15C C29A C61G | ≤ 0.5 |
| C5G A14G G17A A20G U32C G56C C60G | ≤ 0.5 |
| C5G A15G U28A A57C C66G | ≤ 0.5 |
| C5A U35A | 0.73 |
| C5A U35G | 0.636 |
| C5G C24G C61A C62A G68C | 0.69 |
| C5G C22U A36G A65C | ≤ 0.5 |
| C5G A20G C31A | ≤ 0.5 |
| C5G C11G G12A A37C G50A | 0.533 |
